Source: ChEMBL document CHEMBL1268908, “Design, synthesis, radiolabeling, and in vivo evaluation of carbon-11 labeled N-[2-[4-(3-cyanopyridin-2-yl)piperazin-1-yl]ethyl]-3-methoxybenzamide, a potential positron emission tomography tracer for the dopamine D(4) receptors” (J Med Chem, 2010)

Assays:
[1] = Biodistribution in rhesus monkey entorhinal cortex at 150.3 MBq, iv after 87.5 mins; type: ADME, organism-based, Macaca mulatta; details: in vivo
In short: (§1)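 Single male rhesus monkey anesthetized with ketamine 10 mg/kg im, head fixed. Attenuation correction by 20 min 68Ge-68Ga transmission scan. [11C]-tracer in saline (pH 7.4) given iv, specific radioactivity 2.9 TBq/μmol at injection. Dynamic 3D PET emission scan over 90 min in frames of 0.5 to 5 min. MRI T1 images used to define VOIs. Uptake expressed as […].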

[2] = Biodistribution in rhesus monkey entorhinal cortex at 150.3 MBq, iv after 4.5 mins; type: ADME, organism-based, Macaca mulatta; details: in vivo, 0.075 h; in short: as §1
[3] = system: Striatum; assay: Biodistribution in rhesus monkey striatum at 150.3 MBq, iv after 8.5 mins; type: ADME, organism-based, Macaca mulatta; details: in vivo
[4] = Biodistribution in rhesus monkey retina at 150.3 MBq, iv after 41 mins; type: ADME, organism-based, Macaca mulatta; details: in vivo
[5] = Biodistribution in rhesus monkey retina at 150.3 MBq, iv after 37 mins; type: ADME, organism-based, Macaca mulatta; details: in vivo
[6] = Biodistribution in rhesus monkey cingulate cortex at 150.3 MBq, iv after 8.5 mins; type: ADME, organism-based, Macaca mulatta; details: in vivo; in short: as §1
[7] = Biodistribution in rhesus monkey occipital lobe at 150.3 MBq, iv after 37 mins; type: ADME, organism-based, Macaca mulatta; details: in vivo
In short: (§2)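 Male rhesus monkey under ketamine 10 mg/kg im, head fixed; 20 min 68Ge-68Ga transmission scan, then 90 min dynamic 3D PET (6×0.5, 7×1, 20×2, 8×5 min frames) after iv [11C]-labelled tracer in saline, specific radioactivity about 2.9 TBq/μmol at injection. Regions defined on T1-weighted MRI; uptake expressed as % injected dose per mL.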

[8] = system: Hippocampus; assay: Biodistribution in rhesus monkey hippocampus at 150.3 MBq, iv after 19 mins; type: ADME, organism-based, Macaca mulatta; details: in vivo; in short: as §1
[9] = Biodistribution in rhesus monkey cingulate cortex at 150.3 MBq, iv after 19 mins; type: ADME, organism-based, Macaca mulatta; details: in vivo
In short: (§3)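 Male rhesus monkey under ketamine (10 mg/kg im) with head fixation. After a 20 min 68Ge-68Ga transmission scan, the [11C]-labelled tracer in saline (pH 7.4) was injected iv, at 2.9 TBq/μmol specific radioactivity at injection. A dynamic 3D PET scan followed over 90 min (6×0.5, 7×1, 20×2, 8×5 min frames). Regions were defined on T1-weighted 1.5 T MRI, and uptake is given as %ID/mL.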

[10] = Biodistribution in rhesus monkey cerebellum at 150.3 MBq, iv after 39 mins; type: ADME, organism-based, Macaca mulatta; details: in vivo, 0.65 h; in short: as §3
[11] = Biodistribution in rhesus monkey entorhinal cortex at 150.3 MBq, iv after 0.75 mins; type: ADME, organism-based, Macaca mulatta; details: in vivo, 45 s; in short: as §1
[12] = Biodistribution in rhesus monkey cingulate cortex at 150.3 MBq, iv after 41 mins; type: ADME, organism-based, Macaca mulatta; details: in vivo; in short: as §3
[13] = Biodistribution in rhesus monkey retina at 150.3 MBq, iv after 33 mins; type: ADME, organism-based, Macaca mulatta; details: in vivo, 0.55 h
[14] = Biodistribution in rhesus monkey cingulate cortex at 150.3 MBq, iv after 82.5 mins; type: ADME, organism-based, Macaca mulatta; details: in vivo, 1.375 h; in short: as §1
[15] = system: Striatum; assay: Biodistribution in rhesus monkey striatum at 150.3 MBq, iv after 67.5 mins; type: ADME, organism-based, Macaca mulatta; details: in vivo, 1.125 h
[16] = Biodistribution in rhesus monkey occipital lobe at 150.3 MBq, iv after 9.5 mins; type: ADME, organism-based, Macaca mulatta; details: in vivo
[17] = Biodistribution in rhesus monkey occipital lobe at 150.3 MBq, iv after 11 mins; type: ADME, organism-based, Macaca mulatta; details: in vivo; in short: as §2
[18] = system: Striatum; assay: Biodistribution in rhesus monkey striatum at 150.3 MBq, iv after 17 mins; details: in vivo
[19] = Biodistribution in rhesus monkey cerebellum at 150.3 MBq, iv after 57.5 mins; type: ADME, organism-based, Macaca mulatta; details: in vivo; in short: as §3
[20] = Biodistribution in rhesus monkey cerebellum at 150.3 MBq, iv after 8.5 mins; type: ADME, organism-based, Macaca mulatta; details: in vivo; in short: as §3
[21] = Biodistribution in rhesus monkey occipital lobe at 150.3 MBq, iv after 43 mins; type: ADME, organism-based, Macaca mulatta; details: in vivo
In short: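 A male rhesus monkey was anaesthetised with ketamine 10 mg/kg im and placed in a head fixation device. A 20 min 68Ge-68Ga transmission scan was run for attenuation correction. Radiotracer in saline (pH 7.4) was given iv, about 52 pmol (18 ng), at 2.9 TBq/μmol at injection. A dynamic 3D PET scan followed for 90 min. Regional VOIs were defined on a T1-weighted MRI, with uptake expressed as %ID/mL.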

[22] = system: Striatum; assay: Biodistribution in rhesus monkey striatum at 150.3 MBq, iv after 29 mins; type: ADME, organism-based, Macaca mulatta; details: in vivo
[23] = Biodistribution in rhesus monkey entorhinal cortex at 150.3 MBq, iv after 13 mins; type: ADME, organism-based, Macaca mulatta; details: in vivo; in short: as §1
[24] = Biodistribution in rhesus monkey cingulate cortex at 150.3 MBq, iv after 15 mins; type: ADME, organism-based, Macaca mulatta; details: in vivo, 0.25 h; in short: as §3
[25] = Biodistribution in rhesus monkey cingulate cortex at 150.3 MBq, iv after 67.5 mins; type: ADME, organism-based, Macaca mulatta; details: in vivo, 1.125 h; in short: as §1
[26] = Biodistribution in rhesus monkey entorhinal cortex at 170.3 MBq, iv after 17 mins; type: ADME, organism-based, Macaca mulatta; details: in vivo, in the assay text read “150.3 MBq” for “170.3 MBq”; in short: as §1
[27] = Biodistribution in rhesus monkey occipital lobe at 150.3 MBq, iv after 6.5 mins; type: ADME, organism-based, Macaca mulatta; details: in vivo
[28] = system: Hippocampus; assay: Biodistribution in rhesus monkey hippocampus at 150.3 MBq, iv after 3.5 mins; type: ADME, organism-based, Macaca mulatta; details: in vivo; in short: as §2
[29] = system: Striatum; assay: Biodistribution in rhesus monkey striatum at 150.3 MBq, iv after 33 mins; type: ADME, organism-based, Macaca mulatta; details: in vivo, 0.55 h
[30] = Biodistribution in rhesus monkey entorhinal cortex at 150.3 MBq, iv after 29 mins; type: ADME, organism-based, Macaca mulatta; details: in vivo; in short: as §1
[31] = Biodistribution in rhesus monkey cingulate cortex at 150.3 MBq, iv after 31 mins; type: ADME, organism-based, Macaca mulatta; details: in vivo; in short: as §3
[32] = Biodistribution in rhesus monkey occipital lobe at 150.3 MBq, iv after 1.25 mins; type: ADME, organism-based, Macaca mulatta; details: in vivo, 75 s; in short: as §2
[33] = Biodistribution in rhesus monkey retina at 150.3 MBq, iv after 3.5 mins; type: ADME, organism-based, Macaca mulatta; details: in vivo
[34] = system: Hippocampus; assay: Biodistribution in rhesus monkey hippocampus at 150.3 MBq, iv after 9.5 mins; type: ADME, organism-based, Macaca mulatta; details: in vivo; in short: as §2
[35] = system: Hippocampus; assay: Biodistribution in rhesus monkey hippocampus at 150.3 MBq, iv after 4.5 mins; type: ADME, organism-based, Macaca mulatta; details: in vivo, 0.075 h; in short: as §2
[36] = Biodistribution in rhesus monkey cingulate cortex at 150.3 MBq, iv after 57.5 mins; type: ADME, organism-based, Macaca mulatta; details: in vivo; in short: as §1
[37] = system: Striatum; assay: Biodistribution in rhesus monkey striatum at 150.3 MBq, iv after 2.75 mins; type: ADME, organism-based, Macaca mulatta; details: in vivo, 165 s
[38] = system: Striatum; assay: Biodistribution in rhesus monkey striatum at 150.3 MBq, iv after 23 mins; type: ADME, organism-based, Macaca mulatta; details: in vivo
[39] = Biodistribution in rhesus monkey cerebellum at 150.3 MBq, iv after 17 mins; details: in vivo
[40] = system: Hippocampus; assay: Biodistribution in rhesus monkey hippocampus at 150.3 MBq, iv after 62.5 mins; type: ADME, organism-based, Macaca mulatta; details: in vivo; in short: as §2
[41] = system: Striatum; assay: Biodistribution in rhesus monkey striatum at 150.3 MBq, iv after 19 mins; type: ADME, organism-based, Macaca mulatta; details: in vivo
[42] = system: Hippocampus; assay: Biodistribution in rhesus monkey hippocampus at 150.3 MBq, iv after 23 mins; type: ADME, organism-based, Macaca mulatta; details: in vivo; in short: as §1
[43] = Biodistribution in rhesus monkey cerebellum at 150.3 MBq, iv after 72.5 mins; type: ADME, organism-based, Macaca mulatta; details: in vivo; in short: as §3
[44] = Biodistribution in rhesus monkey cingulate cortex at 150.3 MBq, iv after 6.5 mins; type: ADME, organism-based, Macaca mulatta; details: in vivo; in short: as §1

With `[11CH3]Oc1cccc(C(=O)NCCN2CCN(c3ncccc3C#N)CC2)c1` as the compound, how does the Drug uptake [1] read?
The Drug uptake was 10.53 kBq/ml.

What about the Drug uptake [2] of the same compound?
The Drug uptake was 33.7 kBq/ml.

What about the Drug uptake [3] of the same compound?
Its Drug uptake is 31.7 kBq/ml.

And the Drug uptake [4]?
Its Drug uptake is 57.19 kBq/ml.

What about the Drug uptake [5] of the same compound?
Its Drug uptake is 57.39 kBq/ml.

What about the Drug uptake [6] of the same compound?
Its Drug uptake is 30.4104 kBq/ml.

And the Drug uptake [7]?
The Drug uptake was 11.24 kBq/ml.

What about the Drug uptake [8] of the same compound?
The Drug uptake was 18.77 kBq/ml.

What about the Drug uptake [9] of the same compound?
The Drug uptake was 18.84 kBq/ml.

What about the Drug uptake [10] of the same compound?
Its Drug uptake is 10.98 kBq/ml.

What about the Drug uptake [11] of the same compound?
The Drug uptake was 36.57 kBq/ml.

What about the Drug uptake [12] of the same compound?
The Drug uptake was 10.93 kBq/ml.

And the Drug uptake [13]?
Its Drug uptake is 57.47 kBq/ml.

What about the Drug uptake [14] of the same compound?
Its Drug uptake is 9.311 kBq/ml.

And the Drug uptake [15]?
Its Drug uptake is 9.576 kBq/ml.

What about the Drug uptake [16] of the same compound?
The Drug uptake was 25.01 kBq/ml.

And the Drug uptake [17]?
The Drug uptake was 21.64 kBq/ml.

What about the Drug uptake [18] of the same compound?
The Drug uptake was 20.6138 kBq/ml.

What about the Drug uptake [19] of the same compound?
Its Drug uptake is 9.179 kBq/ml.

And the Drug uptake [20]?
Its Drug uptake is 27.59 kBq/ml.

And the Drug uptake [21]?
Its Drug uptake is 9.37 kBq/ml.

And the Drug uptake [22]?
The Drug uptake was 15.32 kBq/ml.

What about the Drug uptake [23] of the same compound?
The Drug uptake was 22.48 kBq/ml.

And the Drug uptake [24]?
The Drug uptake was 20.1 kBq/ml.

And the Drug uptake [25]?
Its Drug uptake is 9.959 kBq/ml.

And the Drug uptake [26]?
Its Drug uptake is 20.28 kBq/ml.

And the Drug uptake [27]?
The Drug uptake was 30.03 kBq/ml.

What about the Drug uptake [28] of the same compound?
Its Drug uptake is 43.93 kBq/ml.

And the Drug uptake [29]?
Its Drug uptake is 14.6624 kBq/ml.

What about the Drug uptake [30] of the same compound?
The Drug uptake was 15.05 kBq/ml.

And the Drug uptake [31]?
The Drug uptake was 14.33 kBq/ml.

And the Drug uptake [32]?
The Drug uptake was 55.16 kBq/ml.

And the Drug uptake [33]?
Its Drug uptake is 39.59 kBq/ml.

What about the Drug uptake [34] of the same compound?
Its Drug uptake is 30.28 kBq/ml.

What about the Drug uptake [35] of the same compound?
Its Drug uptake is 41.63 kBq/ml.

What about the Drug uptake [36] of the same compound?
The Drug uptake was 10.34 kBq/ml.

And the Drug uptake [37]?
The Drug uptake was 50.12 kBq/ml.

What about the Drug uptake [38] of the same compound?
The Drug uptake was 18.52 kBq/ml.

And the Drug uptake [39]?
The Drug uptake was 18.41 kBq/ml.

And the Drug uptake [40]?
The Drug uptake was 8.242 kBq/ml.

What about the Drug uptake [41] of the same compound?
Its Drug uptake is 20.01 kBq/ml.

What about the Drug uptake [42] of the same compound?
Its Drug uptake is 17.98 kBq/ml.

And the Drug uptake [43]?
The Drug uptake was 8.18 kBq/ml.

And the Drug uptake [44]?
Its Drug uptake is 35.15 kBq/ml.
